Compound activity as filed in PubChem.
Only some compounds are listed: those with a hit (about 0.74% of all), similar ones and a draw of the others.
Arbovirus anti: arbovirus infection inhibition; arbovirus infection cell-based antiviral screen; inhibition, % at 10 µM; actives 0.37% (n = 200,000); in the data active means inhibition above about 30%
Diaphorase inh: inhibits diaphorase or chemically oxidizes, flagging diaphorase assay artifacts; actives 0.69% (n = 190,000); diaphorase resazurin-to-resorufin fluorescence, NADH, 16 min; bacterial (C. kluyveri) enzyme, not human; inhibition, % at 20 µM;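 active means primary screen inhibition at 20 µM above a set limit, cut at about 50% in these data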;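 further: plate controls were DMSO with full reaction for no effect and wells lacking NADH for full effect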
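Assay system – diaphorase enzyme from Clostridium kluyveri · Amount – diaphorase 0.14 U/mL (working solution) · Times – reaction incubation of 16 min at room temperature · Controls – No-NADH positive control and DMSO neutral control · Signal – resorufin fluorescence 544/590 nm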
G6PDH counter: counter-screen for G6PDH assay hits: L. mesenteroides G6PDH inhibition | Purified L. mesenteroides G6PDH, diaphorase/resazurin coupled fluorescence, 45 min | inhibition, % at 5 µM | actives 0.12% (n = 200,000) | AID 1020; in the data active means inhibition above about 50%
HKDC1 inhibitor: HKDC1 (human) hexokinase inhibition. AID 493160. recombinant HKDC1, G6PDH/diaphorase resazurin coupled fluorescence. actives 0.16% (n = 340,000). inhibition, % at 20 µM;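 active means inhibition above about 35% when tested at 20 µM, limit read from the data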;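 further: plate controls were DMSO wells with enzyme for no effect and DMSO wells lacking enzyme for full effect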
Target sequence (Q2TB90 whole entry, looked up): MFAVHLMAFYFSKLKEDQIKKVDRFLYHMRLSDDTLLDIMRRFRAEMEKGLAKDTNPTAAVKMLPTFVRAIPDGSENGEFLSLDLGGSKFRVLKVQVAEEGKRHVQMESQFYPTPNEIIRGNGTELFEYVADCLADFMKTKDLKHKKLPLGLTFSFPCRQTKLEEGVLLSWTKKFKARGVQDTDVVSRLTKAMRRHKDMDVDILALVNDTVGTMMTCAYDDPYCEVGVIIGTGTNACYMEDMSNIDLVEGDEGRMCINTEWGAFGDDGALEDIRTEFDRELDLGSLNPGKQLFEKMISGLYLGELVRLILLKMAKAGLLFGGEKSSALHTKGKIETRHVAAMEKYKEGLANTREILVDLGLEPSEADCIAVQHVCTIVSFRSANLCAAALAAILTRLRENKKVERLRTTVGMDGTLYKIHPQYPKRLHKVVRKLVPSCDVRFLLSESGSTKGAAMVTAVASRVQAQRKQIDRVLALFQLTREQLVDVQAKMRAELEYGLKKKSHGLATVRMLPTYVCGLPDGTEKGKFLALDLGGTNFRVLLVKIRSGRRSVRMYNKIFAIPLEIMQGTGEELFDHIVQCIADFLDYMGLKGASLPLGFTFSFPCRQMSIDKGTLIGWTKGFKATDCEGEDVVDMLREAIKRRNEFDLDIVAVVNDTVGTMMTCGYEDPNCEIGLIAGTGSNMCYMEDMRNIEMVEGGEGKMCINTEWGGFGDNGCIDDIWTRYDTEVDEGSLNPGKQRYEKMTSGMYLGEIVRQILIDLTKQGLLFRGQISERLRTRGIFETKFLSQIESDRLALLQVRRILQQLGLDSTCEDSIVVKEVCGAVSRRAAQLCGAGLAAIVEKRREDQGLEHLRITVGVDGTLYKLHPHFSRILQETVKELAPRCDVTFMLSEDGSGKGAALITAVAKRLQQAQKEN
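Material: recombinant HKDC1 hexokinase; Amount: HKDC1 at 5 µg/mL; Medium: Tris pH 8.0 buffer with MgCl2, Tween-20, BSA, BME; Schedule: 90 min reaction incubation at room temperature, dark; Technique: coupled resazurin fluorescence, excitation 525 nm, emission 613 nm.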
Diaph act CS: counter-screen for diaphorase-based assays: diaphorase activators and chemical reducers; AID 1229; actives 0.005% (n = 190,000); activation factor at 20 µM; Diaphorase/resazurin coupled assay, resorufin fluorescence, 16 min; active compounds read high; 1 = vehicle wells, 0 = NADH-free wells;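 active means diaphorase activity raised at least twofold by the compound at 20 µM; inactive means activation factor below 2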
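Assay system: Purified diaphorase enzyme from Clostridium kluyveri | Amount: Enzyme 0.07 U/mL final | Dosing: Compound 20 µM once, DMSO 1% | Timing: 16 min reaction at room temperature | Detection: Fluorescence, excitation 544 nm and emission 590 nm | Evaluation: Higher resorufin formation from activation or reduction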
* marks the source's active call; other numbers are inactive results; . = no result given.

SMILES	Arbovirus anti	Diaphorase inh	G6PDH counter	HKDC1 inhibitor	Diaph act CS
Oc1ccc(/C=N/N2CCOCC2)c(O)c1O	12.3	69.2*	52.3*	1.2	0.3
C=CC[C@]12C[C@@H](OC)C(=O)C=C1O[C@@H](c1ccc(OC)c(OC)c1)[C@H]2C	.	.	.	-4.1	.
COCCOC(=O)C1=C(C)NC(=S)NC1c1ccc(OCC(=O)N2CC(C)OC(C)C2)c(OC)c1 (stereo not drawn)	.	.	.	-2.9	.
COc1ccccc1/C=C/C1=NC(=C\C=C/c2ccccc2)/C(=O)O1	21.4	4.8	-18.9	18.9	1
O=C(/C=C/c1ccccc1)NC(=S)NNC(=O)c1cccnc1	-26.9	81.2*	6.1	-7.8	0.2
COCCn1c(-c2ccc(Cl)cc2)cnc1SCC(=O)NCc1cccs1	58.1*	8.9	0.8	-2.7	0.9
CCN(C(=O)COC(=O)CCCc1c[nH]c2ccccc12)c1c(N)n(Cc2ccccc2)c(=O)[nH]c1=O	.	.	.	1.1	.
Fc1ccc(C2=Nn3c(nnc3-c3ccco3)SC2)cc1	.	.	.	-4.9	.
COc1cc(/C=C2\CC/C(=C\c3cc(OC)c(O)c(OC)c3)C2=O)cc(OC)c1O	-28.0	70.7*	56.3*	28.7	0.3
C=CCOc1ccc(CNc2ccc3[nH]c(=O)[nH]c3c2)cc1OC	5.0	94.4*	9.4	8.7	0.1
COC(=O)c1ccccc1NC(=O)CN1CCC(NC(=O)c2ccccc2C)CC1	83.5*	24.4	7.5	1.4	0.8
COCCCn1c(SCc2nc3ccccc3c(=O)[nH]2)nc2ccccc2c1=O	-2.7	12.4	-1.0	6.0	0.9
CC(Oc1nc2c(c(=O)n(C)c(=O)n2C)n1C)C1CCCCC1 (stereo not drawn)	.	.	.	-1.6	.
Cc1ccc2nc(-c3ccccc3Cl)cc(C(=O)Nc3cc(C)on3)c2c1	34.1*	12.6	0.0	8.8	0.9
Cc1ccc(-c2nnc3ccc(SCC(=O)N4CCCc5ccccc54)nn23)cc1	-11.8	50.5*	-7.0	0.7	0.5
CSC1=NSC2=NC(=O)/C(=C/c3coc4ccccc4c3=O)C(=N)N12	-7.9	36.7	5.5	1.6	0.6
CCOc1cccc(C(=O)Nc2cccc(C(=O)NCC(C)C)c2)c1	-8.8	22.0	3.1	-9.7	0.8
O=C(NCCO)C(=O)c1c(-c2ccccc2)cc2ccccn12	6.2	14.2	3.5	-2.3	0.9
CC(C)=CCc1c(O)ccc2c1OC(c1ccc(O)c(O)c1)CC2=O (stereo not drawn)	8.1	62.1*	28.3	3.9	0.4
COc1ccc(OC)c(N=c2ssnc2Cl)c1	2.3	32.0	9.3	3.3	0.7
NC(=S)n1[nH]c(-c2ccc([N+](=O)[O-])cc2)c(N=Nc2cccc(Cl)c2)c1=O	4.2	50.8*	1.8	-7.3	0.5
C/C(=N/Nc1ccc(C(=O)O)cc1)c1ccc(O)c(O)c1O	2.4	61.1*	24.8	2.9	0.4
CS(=O)(=O)c1ccc(Cl)c(NC(=O)COC(=O)CCN2C(=O)C3CC=CCC3C2=O)c1 (stereo not drawn)	.	.	.	-7.9	.
NC(=O)N/N=C/c1ccccc1OC(=O)c1ccccc1Br	1.1	12.4	10.5	10.5	0.9
COc1ccc(CNC[C@@H](CCCCN(C)Cc2ccc(OC)cc2)N2C[C@H](c3ccccc3)N(CCc3ccc(Cl)c(Cl)c3)C(=O)C2=O)cc1	-21.8	-123.4	6.0	9.4	2.2*
SMILES	Arbovirus anti	Diaphorase inh	G6PDH counter	HKDC1 inhibitor	Diaph act CS
CC(C)CSC1=NSC2=NC(=O)/C(=C\c3cccs3)C(=N)N12	48.4*	16.8	4.2	14.1	0.8
Fc1ccccc1N1CCN(c2ncnc3[nH]ncc23)CC1	43.0*	12.2	-2.8	-1.2	0.9
COc1cc(/C=C2/C(=N)N3C(SC)=NSC3=NC2=O)ccc1OC(=O)c1ccco1	.	.	.	12.3	.
CCOC(=O)c1oc2nc(C(C)C)c3c(c2c1N)CC(C)(C)OC3	-8.3	68.2*	11.7	32.6	0.3
CCOC(=O)c1c(OCC)[nH]c2c1cc(O)c1ccccc12	-14.8	74.0*	7.7	26.6	0.3
CC1=C(C(=O)OCc2ccc3c(c2)OCO3)C(c2ccc(O)c([N+](=O)[O-])c2)NC(=O)N1 (stereo not drawn)	12.3	51.5*	-3.1	0.0	0.5
CC1CCC(C(O)(C(=O)O)C2CCCCC2)CC1C (stereo not drawn)	.	.	.	1.5	.
CCN(C[C@H]1N[C@@](CC)(C(=O)OC)[C@H]2C(=O)N(Cc3ccccc3)C(=O)[C@@H]12)C(=O)c1ccc(C(C)(C)C)cc1	.	.	.	-1.1	.
O=C1c2cccc3c(N4CCCCC4)ccc(c23)C(=O)N1c1ccccc1O	-20.0	61.3*	8.6	0.3	0.4
COc1ccccc1/C=C/C=C1N=C(/C=C/c2ccc(Cl)cc2)OC/1=O	34.8*	9.7	-29.0	-0.6	0.9
Cc1cc2cc(CCNC(=O)c3ccc(C)c([N+](=O)[O-])c3)c(=O)[nH]c2cc1C	-0.6	71.7*	18.9	28.7	0.3
O=C1CC(c2ccc(Br)cc2)NC(c2ccc(Br)cc2)C1c1ccccc1 (stereo not drawn)	45.2*	11.2	0.9	.	0.9
Oc1ccccc1CN1CCCN(Cc2ccccc2O)C1	69.9*	-0.4	1.8	-2.6	1
C[C@H](CO)N1C[C@H](C)[C@@H](CN(C)CC2CCCCC2)Oc2ccc(NC(=O)CCN3CCOCC3)cc2C1=O	.	.	.	-4.3	.
CC1OC2(C)OC(=N)C1(C#N)C(C#N)(C#N)C2c1ccccc1 (stereo not drawn)	7.3	10.8	-6.3	-2.2	0.9
CCOC1=C/C(=C/c2c(N)n3nc(-c4ccccc4)sc3nc2=O)C=CC1=O	33.3*	69.4*	15.2	8.6	0.3
COc1ccccc1C1Nc2cccc3cccc(c23)N1	-6.0	56.6*	14.5	11.9	0.4
O=C(N/N=C\C=C\c1ccc2c(c1)OCO2)C1COc2ccccc2O1 (stereo not drawn)	-15.6	13.0	-2.9	-2.3	0.9
COc1ccc(OC)c(NC(=O)C2COc3ccccc3O2)c1 (stereo not drawn)	14.7	3.4	7.2	0.8	1
CC(=NNC(=S)N1CCC1)c1ccccn1	.	.	.	-39.3	.
COCC(=O)N1CCC2CC1c1cc(Cl)ccc12 (stereo not drawn)	.	.	.	-6.8	.
O=c1oc(-c2cccs2)nc2ccc(Br)cc12	45.8*	1.2	4.7	3.1	1
Cc1ccc(S(=O)(=O)O/N=C2\CCCc3ccccc32)cc1	-2.4	32.1	8.1	16.7	0.7
CCOC(=O)c1sc(NC(=S)NC(=O)c2cccc(Cl)c2)c(C(=O)OCC)c1C	36.6*	-6.5	-14.5	-4.7	1.1
CCCSc1nsc(NC(=O)CCC)n1	1.7	-7.8	-0.9	-10.7	1.1
SMILES	Arbovirus anti	Diaphorase inh	G6PDH counter	HKDC1 inhibitor	Diaph act CS
COc1cc(/C=C2\SC(=O)N(Cc3ccc(F)cc3)C2=O)cc([N+](=O)[O-])c1O	8.2	24.4	18.8	14.1	0.8
CCCSc1nc2sc3c(c2c(=O)[nH]1)CCN(Cc1ccccc1)C3	-2.1	54.5*	-43.6	-1.9	0.5
O=C(CSc1nnc(NC(=O)C2CC2)s1)Nc1cccc(F)c1	.	.	.	-5.4	.
O=C(CSc1nc(-c2ccccc2)nc2ccccc12)Nc1cccc(C(=O)O)c1	10.1	20.8	2.2	21.6	0.8
COc1ccc(C2Nc3cccc4cccc(c34)N2)cc1	-0.7	51.9*	11.5	7.7	0.5
O=C(OCn1nnc2ccccc2c1=O)c1cc2ccccc2o1	7.0	.	.	0.5	.
COc1cc2c(C(=O)O)c(C)n(CC(C)C)c2c2ccccc12	53.6*	17.1	-32.6	-9.4	0.8
COc1ccc(C(=O)NNC(=S)NC(=O)c2ccc(Cl)cc2)cc1	.	.	.	-7.0	.
C=C1N(C)c2cc([N+](=O)[O-])c(N)cc2C1(C)C	-1.7	74.6*	44.5	7.0	0.3
